b-catenin transl: beta-catenin nuclear translocation modulation. AID 1665. nuclear translocation activity, % at 5 µM. HeLa beta-catenin nuclear translocation, immunofluorescence imaging. actives 0.3% (n = 190,000);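 active means nuclear translocation activity above 50% at 5 µM, with a well cell count of 50 or more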;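 further: per-cell ratio of nuclear to cytoplasmic median beta-catenin stain intensity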
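Signal – beta-catenin immunofluorescence imaging with DAPI · Test system – human HeLa cell line · Dosing – 5 µM primary single dose, 0.1% DMSO, 0.02–20 µM confirmation series · Measure – % activation, nuclear-to-cytoplasmic median beta-catenin signal ratio per cell · Incubation – 24 h compound exposure at 37°C, 5% CO2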
HSV replic up: HSV replication enhancement; HSV replication augmentation in cells, fold increase; AID 1956; actives 0.005% (n = 220,000); maximum fold increase; in the data active means maximum fold increase above about 1.5; tested in PC3 cells
MT stabilizer: microtubule stabilization, imaging screen; HeLa tubulin immunostaining HCS, 24 h; share of cells brighter than vehicle mean+2SD; % tubulin-high responders, % at 10 µM; actives 0.83% (n = 200,000); AID 2205;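 active means plate Z-score above 3 for both tubulin-high and condensed-nucleus cell shares, with cell loss under 80%, at 10 µM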;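 further: anti alpha tubulin signal scored within the nucleus-defined area of each cell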
Lmaj promast: inhibitors of Leishmania major promastigote growth; Leishmania major promastigotes, resazurin fluorescence viability; inhibition, % at 10 µM; actives 9% (n = 200,000); in the data active means inhibition above about 50%;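 further: promastigotes grown with compound for 44 hours at 28 °C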
Dynein cargo inh: dynein cargo transport inhibition; z-score, hits read low; 3617.4 mouse cells, GR-EGFP nuclear translocation imaging; test concentration mostly 20 µM; stimulated with dexamethasone, 1 µM; active compounds read low; actives 0.47% (n = 220,000);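 active means plate z-score of nuclear minus cytoplasmic receptor signal below a set negative limit, without overly bright fluorescence or cell loss, cut at about -3.5 in these data, passing the limit was not always enough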;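 further: z-score of nuclear minus cytoplasmic ring GR-EGFP intensity difference per well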
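Buffer or medium: tet-free, stripped-serum medium; reagent: dexamethasone at 1.0 µM final, 30 min; incubation: 48 h induction, 1 h compound, 30 min dex at 37 °C; measured by: formaldehyde fixation, Hoechst nuclear stain, 10x automated fluorescence imaging; read-out: nuclear-to-cytoplasmic GR-EGFP distribution per well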
A number is an active result; n = inactive; x = no result given. In the library only some 8.9% were active in any assay of this set; here they are far more common.

SMILES	b-catenin transl	HSV replic up	MT stabilizer	Lmaj promast	Dynein cargo inh
COC(=O)c1c(C)oc2ccc(N(C(=O)c3ccncc3)S(=O)(=O)c3ccccc3)cc12	n	n	n	n	n
CCOC(=O)c1c(-c2ccc(C)cc2)csc1NC(=O)CCN1CC(C)OC(C)C1 (stereo unspecified)	x	x	n	98	n
CN(C)c1ccc(C2CNC(c3ccc(Cl)c([N+](=O)[O-])c3)c3[nH]c4ccccc4c32)cc1 (stereo unspecified)	n	n	x	x	n
O=C(CCCN1C(=O)c2cccc3cccc(c23)C1=O)N1CCN(c2ccccc2O)CC1	n	n	n	70	n
O=C(NCc1ccco1)/C(=C\c1cccs1)NC(=O)c1ccsc1	x	n	n	n	n
Cc1ccc(NS(=O)(=O)c2ccc(OCC(=O)Nc3cccc([N+](=O)[O-])c3)c(C)c2)cc1	x	n	n	100	n
Fc1ccc(NC(=S)Nc2ccc(F)c(Cl)c2)cc1Cl	n	n	n	97	n
O=[N+]([O-])c1ccc(C2CCCC/C2=N/OCc2ccc(F)cc2)c([N+](=O)[O-])c1 (stereo unspecified)	x	n	n	54	n
CC(C)N1C(=O)C(O)(C2COC(C)(C)CC2=O)c2ccccc21 (stereo unspecified)	n	n	n	n	n
O=C(NC(=S)Nc1ccc(N2CCOCC2)c(Cl)c1)c1cncc(Br)c1	x	n	n	82	n
COc1cc(NC(=O)C2CCCCC2)c(OC)cc1NC(=O)c1ccco1	n	n	n	n	n
Cc1nn(-c2ccccc2)c(Cl)c1/C=N/NC(=O)C1COc2ccccc2O1 (stereo unspecified)	n	n	n	n	n
c1ccc2c(c1)oc1c(N3CCN(Cc4ccc5c(c4)OCO5)CC3)ncnc12	x	n	n	94	n
O=S(=O)(N/N=C\C=C\c1ccccc1)c1ccccc1	x	n	n	51	n
O=C(NC1CCN(C(=O)N2c3ccccc3Sc3ccccc32)CC1)c1ccccc1Cl	n	n	n	95	n
Cc1ccc(Cn2c(=N)n(CC(=O)c3ccc([N+](=O)[O-])cc3)c3ccccc32)cc1	n	n	n	73.6	n
CC1CC(NC(=O)C2(C)CC2(Cl)Cl)CC(C)(C)C1 (stereo unspecified)	x	n	n	54.5	n
Cc1occc1C(=O)NC(C)c1ccc2c(c1)OCO2 (stereo unspecified)	n	n	n	n	n
Clc1ccc(Cl)c(OCCCCNCc2ccccc2)c1	n	n	n	98	n
CCOP(=O)(OCC)C(Nc1cccc(C(F)(F)F)c1)c1ccc(C)cc1 (stereo unspecified)	n	n	n	58.6	n
CCOc1ccc(NS(=O)(=O)c2cnc(Cl)c(Cl)c2)cc1	n	n	16	n	n
O=Cc1cc2ccccc2nc1SCc1ccc(Cl)c(Cl)c1	n	n	17.8	95.5	n
CCN1/C(=C/c2cc[n+](C)cc2)C=Cc2cc(C)ccc21	n	n	n	100.5	n
CC(C)=NOc1cc(NC(=O)CCl)cc([N+](=O)[O-])c1	x	n	n	98.6	n
C=CCn1c(=O)c2ccccc2n2c(SCC(=O)c3ccccc3)nnc12	n	n	n	n	n
SMILES	b-catenin transl	HSV replic up	MT stabilizer	Lmaj promast	Dynein cargo inh
Cc1ccc(-c2ccc(/C=N/n3cnnc3)o2)cc1	n	n	x	x	n
Cc1ncc([N+](=O)[O-])n1Cc1ccc(Br)cc1	n	n	n	90.5	n
O=C(CC1SC(=Nc2cccc3ccccc23)N(Cc2ccccn2)C1=O)Nc1ccccc1Br (stereo unspecified)	x	n	n	n	n
O=C(Nc1cc(C(F)(F)F)ccc1N1CCOCC1)c1ccc(Cl)nc1	n	n	n	100	n
CCCCCn1c(=S)[nH]c2ncccc2c1=O	n	x	n	n	n
CCCCCCc1cc2cc(C(=O)OCC)c(=O)oc2cc1O	n	n	x	x	n
CN1CCN(c2ccc(Cl)cc2NC(=O)/C=C/c2cccc(F)c2)CC1	n	n	n	n	n
COc1cccc(OC)c1OCCCCN1CCCC1	n	n	n	66.4	n
Cc1cc(NCCc2ccccc2F)n2ncnc2n1	n	n	n	n	n
CCOC(=O)N1CCC(N2CCN(S(=O)(=O)c3ccc([N+](=O)[O-])cc3)CC2)CC1	n	n	x	x	n
COc1ccc(C(Nc2cc(C)ccn2)c2ccc3ccc(C)nc3c2O)cc1 (stereo unspecified)	n	n	x	x	n
COc1ccc(Nc2cnn(-c3nc4ccccc4s3)c(=O)c2Cl)cc1	n	n	n	51	n
CC(=O)Nc1ccc(-c2csc(NCc3ccco3)n2)cc1	n	n	n	n	n
COc1ccc(NC(=O)Cn2nc([N+](=O)[O-])c(Cl)c2C)cc1OC	n	n	x	x	n
Clc1cccc(-c2nnc(SC/C=C/c3ccccc3)n2Cc2ccco2)c1	n	n	37	n	n
CCOc1ccc(S(=O)(=O)Nc2ccc3c(c2)c2c(n3S(=O)(=O)c3ccc(OCC)cc3)CCCC2=O)cc1	n	n	n	n	n
O=C(Nc1ncccc1Cl)c1ccc2c(c1)OCCO2	n	n	n	n	n
COc1cc(C(=O)NCCc2ccc(S(N)(=O)=O)cc2)cc(OC)c1OC	n	n	n	n	n
CCOc1ccc2nc(SCC(=O)Nc3ccc(S(=O)(=O)N4CCCC4)cc3)c(C)cc2c1	n	n	x	x	n
COc1ccc(C(=O)NCc2nnc(SCC(=O)Nc3ccccc3F)o2)cc1	n	n	n	n	n
CCCCOC(=O)c1cccc(NC(=O)CC)c1	n	n	n	n	n
COC(=O)N/N=C/c1cn(Cc2ccc(F)cc2)c2ccccc12	n	n	x	x	n
CC1(C)Cc2c(c(N3CCOCC3)nc3sc4c(NN)ncnc4c23)CS1	n	x	n	97.1	n
CCOc1ccc(NS(=O)(=O)c2ccc(N)cc2)cc1	n	n	n	n	n
COc1ccc(CNc2nc3ccccc3n2CCN2CCCCC2)c(OC)c1	n	n	n	92.2	n
SMILES	b-catenin transl	HSV replic up	MT stabilizer	Lmaj promast	Dynein cargo inh
CCOc1ccccc1OCCOCCOc1ccccc1[N+](=O)[O-]	n	n	n	n	n
O=C(O/N=C1\CCCCC1c1ccc([N+](=O)[O-])cc1[N+](=O)[O-])c1c(F)cccc1F (stereo unspecified)	x	n	n	62	n
Cc1ccc(CCCOC(=O)C[N+]2(C)CCOCC2)cc1	n	n	n	n	n
Brc1cccc(/C=N/Nc2nc(N3CCCCC3)nc(N3CCCCC3)n2)c1	n	n	n	52	n
Nc1nonc1N/N=C/c1c(O)ccc2ccccc12	n	n	n	n	n
CC1CCN(CCCn2c(SCC(=O)Nc3ccccc3Cl)nc3ccccc3c2=O)CC1	x	n	n	65	n
CN(C)c1ccc(N=Cc2ccco2)cc1	n	n	n	71	n
